# According to the RNAGym collection of RNA variant scans (doi:10.1126/science.aae0568):
# Variants at the floor of the assay were thinned out.
# B1: tRNA (parent)
# chain: GUUCCGUUGGCGUAAUGGUAACGCGUCUCCCUCCUAAGGAGAAGACUGCGGGUUCGAGUCCCGUACGGAACG
# Variants of: B1
# Assay: yeast fitness relative to wild type (ratio to wild type); higher = fitter; tRNA-Arg(CCU), competitive growth, 37 C, YPD
# Outline: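 Genotype frequency changes were the basis for Darwinian fitness relative to wild type. The frequencies came from 100-nucleotide paired-end sequencing of gene amplicons from the start population and each end population of pooled yeast strains with tRNA-Arg(CCU) gene variants at the native locus. Competition ran in YPD at 37°C for 24 hours in six replicates, genotypes needed ≥ 100 starting reads, and estimates < 0.5 were set to 0.5.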
row,Variant,yeast fitness
1,GUUCCGUUGGCGUAAUGGUAACGCGUCUCCCUCCUAAGGAGCAGACUGCGGGUUAGAGCCCCGUACGGAACG,0.661
2,GUUCCGUUGGCGUAAUGGUAACGCGUCUCCCUCCUAAGGAGCAGAGUGCGGAUUCGAGUCCCGUACGGAACG,≤ 0.5
3,GUUCCGUUGGCGUAAUGGUAACGCGUCUCCCUCCUAAGGAGCAGACUGCGGGUUUGAGUCCUGUACGGAACG,0.509
4,GUUCCGUUGGCGUAAUGGUAACGCGUCUCCCUCCUAAGGAGCAGACUGCGGAUUCGAGUCCCGUACGGAACG,0.676
5,GUUCCGUUGGCGUAAUGGUAACGCGUCUCCCUCCUAAGGAGCAGACUGCGGGUUCCAGUCCCGUACGGAACG,0.649
6,GUUCCGUUGGCGUAAUGGUAACGCGUCUCCCUCCUAAGGAGCAGAGUGCGGGUUCGAGUCCCGUUCCGAACG,≤ 0.5
7,GUUCCGUUGGCGUAAUGGUAACGCGUCUCCCUCCUAAGGAGCAGACUGCGGGUUCGAGUCCAGUAGGGAACG,≤ 0.5
8,GUUCCGUUGGCGUAAUGGUAACGCGUCUCCCUCCUAAGGAGCAGACUGCUGGUUCGAGUCCCGUACGGAACG,0.781
9,GUUCCGUUGGCGUAAUGGUAACGCGUCUCCCUCCUAAGGAGCAGACUGCAGGUUCGAGUCCCGUACGGAACG,0.745
10,GUUCCGUUGGCGUAAUGGUAACGCGUCUCCCUCCUAAGGAGCAGACUGCGGGUUCGAGUCCCGUUUGGAACG,0.558
11,GUUCCGUUGGCGUAAUGGUAACGCGUCUCCCUCCUAAGGAGCAGACUGCGGGUUCGAGUCCGGUCCGGAACG,0.544
12,GUUCCGUUGGCGUAAUGGUAACGCGUCUCCCUCCUAAGGAGCAGACUGCGCGUUCGAGUCCCGUACGGAACG,0.553
13,GUUCCGUUGGCGUAAUGGUAACGCGUCUCCCUCCUAAGGAGCAGACUACGGGUUCGAGUCCUGUACGGAACG,1.03
14,GUUCCGUUGGCGUAAUGGUAACGCGUCUCCCUCCUAAGGAGCAGACUGCGAGUUCGAGUCCCGUUCGAAACG,≤ 0.5
15,GUUCCGUUGGCGUAAUGGUAACGCGUCUCCCUCCUAAGGAGCAGACUGCGGGUUCGAGUCCGGUACGGAACG,0.704
16,GUUCCGUUGGCGUAAUGGUAACGCGUCUCCCUCCUAAGGAGCAGAUUGCGGGUUCGAGUCCCGUACGGAACG,0.969
17,GUUCCGUUGGCGUAAUGGUAACGCGUCUCCCUCCUAAGGAGCAGACUGCGGGUUCGAGUCCCGUACGGCACG,0.939
18,GUUCCGUUGGCGUAAUGGUAACGCGUCUCCCUCCUAAGGAGCAGACUGCGGGUUCGAGUCCCGUACGGAGCG,0.87
19,GUUCCGUUGGCGUAAUGGUAACGCGUCUCCCUCCUAAGGAGCAGACUGCGGGUUCGAGUCCCGUACGGACCG,1.02

row,Variant,yeast fitness
1,GUUCCGUUGGCGUAAUGGUAACGCGUCUCCCUCCUAAGGAGCAGACUCAGGGUUCGAGUCCCGUACGGAACG,≤ 0.5
2,GUUCCGUUGGCGUAAUGGUAACGCGUCUCCCUCCUAAGGAGCAGACUGCCGGUUCGAGUCCCGUAUGGAACG,0.534
3,GUUCCGUUGGCGUAAUGGUAACGCGUCUCCCUCCUAAGGAGCAGACUGAGGGUUCGAGUCCCGUACCGAACG,≤ 0.5
4,GUUCCGUUGGCGUAAUGGUAACGCGUCUCCCUCCUAAGGAGCAGACUGCGGGUUCGAGUGCCGUACGGAACG,0.608
5,GUUCCGUUGGCGUAAUGGUAACGCGUCUCCCUCCUAAGGAGCAGACUGCGGGUUCGAGUACCGUACGGAACG,0.672
6,GUUCCGUUGGCGUAAUGGUAACGCGUCUCCCUCCUAAGGAGCAGACUCCGGGUUCGAGUCCCGUACGGAACG,0.763
7,GUUCCGUUGGCGUAAUGGUAACGCGUCUCCCUCCUAAGGAGCAGACUACGGGUUCGAGUCCCGUACGGAACG,1.07
8,GUUCCGUUGGCGUAAUGGUAACGCGUCUCCCUCCUAAGGAGCAGACUGCGGGUUCGAGUCCCGUAGGGAACG,0.684
9,GUUCCGUUGGCGUAAUGGUAACGCGUCUCCCUCCUAAGGAGCAGACUGCGGGUUCGAGUCCCGUAAGGAACG,0.688
10,GUUCCGUUGGCGUAAUGGUAACGCGUCUCCCUCCUAAGGAGCAGACUGCGGAUUCCAGUCCCGUACGGAACG,≤ 0.5
11,GUUCCGUUGGCGUAAUGGUAACGCGUCUCCCUCCUAAGGAGCAGACUGCGGGUUCGACUCCCGUACGGAACG,0.975
12,GUUCCGUUGGCGUAAUGGUAACGCGUCUCCCUCCUAAGGAGCAGACUGCCGGUUCAAGUCCCGUACGGAACG,≤ 0.5
13,GUUCCGUUGGCGUAAUGGUAACGCGUCUCCCUCCUAAGGAGCAGAGUGCGGGUUCGAGUCCCGUACCGAACG,0.612
14,GUUCCGUUGGCGUAAUGGUAACGCGUCUCCCUCCUAAGGAGCAGACUGCGGGUUUGAGUCCCGUAUGGAACG,0.504
15,GUUCCGUUGGCGUAAUGGUAACGCGUCUCCCUCCUAAGGAGCAGACUGCGGGUUCGAGUCGCGUACGGAACG,0.721
16,GUUCCGUUGGCGUAAUGGUAACGCGUCUCCCUCCUAAGGAGCAAACUGCGGGAUCGAGUCCCGUACGGAACG,≤ 0.5
17,GUUCCGUUGGCGUAAUGGUAACGCGUCUCCCUCCUAAGGAGCAGACUGGGGGUUCGAGUCCCGUACGGAACG,0.759
18,GUUCCGUUGGCGUAAUGGUAACGCGUCUCCCUCCUAAGGAGCAGACUGAGGGUUCGAGUCCCGUACGGAACG,0.62
19,GUUCCGUUGGCGUAAUGGUAACGCGUCUCCCUCCUAAGGAGCAGACUGCGGGUUCGAGUCCGGUACCGAACG,≤ 0.5
